Reference: ChEMBL document CHEMBL1649147, “Antistaphylococcal activity of dihydrophthalazine antifolates, a family of novel antibacterial drugs” (2009)
In brackets after ≈: the same amount, converted by molar mass.

Legend:
Assay type in all cases: functional
[1] = test system: Staphylococcus epidermidis; assay: Antibacterial activity against methicillin-resistant, vancomycin-intermediate coagulase-negative Staphylococcus epidermidis 225 after 50 passages by agar dilution method
Method in brief: (§1)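 Daily serial passage for up to 50 days at 35°C for 24 h in 1 ml MHB. […] Each transfer used 10 µl from the tube nearest the MIC (1–2 dilutions below) with the same turbidity as the drug-free control. […] MICs were measured by agar dilution, with changes given as log2 steps.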

[2] = test system: Staphylococcus aureus; assay: Antibacterial activity against Staphylococcus aureus 145 after 37 passages by agar dilution method
Method in brief: (§2)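 Serial passage under drug. Inoculum was ~1 × 10^6 CFU/ml from overnight MHA growth, in 1 ml MHB at 35°C for 24 h. Drug ranged from 4 log2 steps above to 3 log2 steps below the MIC. […] MIC change is given as log2 steps.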

[3] = test system: Staphylococcus epidermidis; assay: Antibacterial activity against coagulase-negative Staphylococcus epidermidis 057 after 50 passages by agar dilution method; method in brief: as §2
[4] = test system: Staphylococcus epidermidis; assay: Antibacterial activity against methicillin-resistant, vancomycin-intermediate coagulase-negative Staphylococcus epidermidis 225 after 38 passages by agar dilution method; method in brief: as §1
[5] = test system: Staphylococcus epidermidis; assay: Antibacterial activity against methicillin-resistant, Linezolid non-susceptible coagulase-negative Staphylococcus epidermidis 345 after 33 passages by agar dilution method; method in brief: as §1
[6] = test system: Staphylococcus aureus; assay: Antibacterial activity against Staphylococcus aureus 145 after 47 passages by agar dilution method; method in brief: as §2
[7] = test system: Staphylococcus aureus; assay: Antibacterial activity against vancomycin-resistant Staphylococcus aureus VRS1 after 20 passages by agar dilution method; method in brief: as §1
[8] = test system: Staphylococcus epidermidis; assay: Antibacterial activity against coagulase-negative Staphylococcus epidermidis 051 after 38 passages by agar dilution method; method in brief: as §2
[9] = test system: Staphylococcus aureus; assay: Antibacterial activity against methicillin-resistant Staphylococcus aureus 145 after 47 passages by agar dilution method; method in brief: as §2
[10] = test system: Staphylococcus aureus; assay: Antibacterial activity against methicillin-resistant and vancomycin-resistant Staphylococcus aureus VRS1 after 20 passages by agar dilution method; method in brief: as §1
[11] = test system: Staphylococcus aureus; assay: Antibacterial activity against vancomycin-resistant Staphylococcus aureus VRS1 after 25 passages by agar dilution method; method in brief: as §1
[12] = test system: Staphylococcus epidermidis; assay: Antibacterial activity against coagulase-negative Staphylococcus epidermidis 057 after 23 passages by agar dilution method; method in brief: as §2

COc1ncc(C2c3ccccc3C=NN2C(=O)/C=C/c2cc(Cc3cnc(N)nc3N)cc(OC)c2OC)cn1 (configuration not stated)
MIC [1]: 128 µg/mL (≈ 232 µM) | MIC [2]: > 128 µg/mL | MIC [3]: 128 µg/mL (≈ 232 µM)

COc1cc(Cc2cnc(N)nc2N)cc(/C=C/C(=O)N2N=Cc3ccccc3C2c2cnc(N(C)C)nc2)c1OC (configuration not stated)
MIC [4]: > 128 µg/mL | MIC [5]: > 128 µg/mL | MIC [6]: > 128 µg/mL | MIC [7]: > 128 µg/mL | MIC [8]: > 128 µg/mL | MIC [9]: > 128 µg/mL | MIC [10]: > 128 µg/mL

COc1cc(Cc2cnc(N)nc2N)cc(/C=C/C(=O)N2N=Cc3ccccc3C2c2cnc(N3CCOCC3)nc2)c1OC (configuration not stated)
MIC [11]: > 128 µg/mL | MIC [12]: > 128 µg/mL
